Results reported in article PMC5437736 (Molecular Therapy. Methods & Clinical Development, 2017).
Non-standard residues stand in square brackets, D forms with d. No end group written: not given here. Dmt = Cc1cc(O)cc(C)c1C[C@H](N)C(=O)O; Orn = NCCC[C@H](N)C(=O)O

Legend:
[1] = test system: mitochondrial superoxide in HeLa 705 cells; assay: Superoxide anion scavenging assay; assay type: cell-based, human; settings: 5 μM, 24 hr, MitoSOX fluorescence, mean of three experiments
Procedure, shortened: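 HeLa 705 cells seeded at 7 × 10³ per well, recovered 24 hr, then exposed to peptide for 24 hr. MitoSOX Red working solution in HBSS/Ca/Mg added for 10 min at 37°C, 5% CO2, in the dark. Cells washed with 0.2% BSA in PBS and read at ex 510/em 580 nm. Signal normalised to antimycin A-treated cells or to a reference peptide. Mean ± SD of three experiments.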

[2] = test system: mitochondrial membrane potential in HeLa 705 cells; assay: Mitochondrial membrane potential; assay type: cell-based, human; settings: 5 μM peptide 24 hr, TMRE fluorescence, n = 3; for mitochondrial membrane potential (Δψm) with H2O2 (oxidative stress): H2O2 200 μM for 2 hr
Procedure, shortened: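 HeLa 705 cells seeded 24 hr ahead and treated 24 hr with peptide. In the stress arm, a 2 hr H2O2 exposure preceded the 24 hr incubation at 37°C, 5% CO2. TMRE added at 400 nM final for 30 min in the dark, then PBS wash and 0.2% BSA in PBS. Read at ex 549/em 575 nm, as percent of untreated cells or untreated + H2O2. FCCP and H2O2 served as controls. Mean ± SD of three experiments; one-way ANOVA.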

[3] = test system: HeLa 705 cells; assay: Fluorescence microscopy, cellular uptake and localization; assay type: cell-based, human; settings: carboxyfluorescein-labelled peptide 5 μM, 4 hr, 200 nM TMRE
Procedure, shortened: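 HeLa 705 cells given carboxyfluorescein-labelled peptides for 4 hr; untreated cells got fresh medium in parallel. Mitochondria stained with 200 nM TMRE (20 min at 37°C per methods; added 30 min pre-imaging per legend) and nuclei with Hoechst 33342 (10 min). Inverted fluorescence microscope with 10×/40× dry and 63× oil objectives, held at 36 ± 1°C. Excitation/emission: Hoechst 346/497 nm, FAM 494/519 nm, TMRE 535/575 nm.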

[4] = Dynamic light scattering; assay type: physicochemical; settings: MilliQ H2O or cell culture media, 5 μM
Procedure, shortened: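 Test compound dissolved either in DMEM with 10% FBS or in MilliQ water adjusted to pH 7.4. Dynamic light scattering gave hydrodynamic mean diameter and zeta potential. Data plotted as size distribution by intensity.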

[5] = test system: HeLa 705 cells; assay: WST-1 cell proliferation/viability assay; assay type: cell-based, human; settings: 20% DMSO in complete growth medium, 24 hr, positive control
Procedure, shortened: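 Cells seeded at 7 × 10³ per well 24 hr ahead, then exposed 24 hr to peptide at several concentrations in complete medium. WST-1 added at 1:10 final dilution after 20 hr and incubated 4 hr. Plate shaken 1 min; formazan read at 450 nm against 650 nm reference. Controls: 20% DMSO (v/v) for 24 hr and H2O2 at two levels. Mean of at least three experiments with SD.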

[6] = Solubility in MilliQ water; assay type: physicochemical; settings: compared with unlabelled peptide
[7] = test system: HeLa 705 cells; assay: Subcellular uptake by spectrofluorometry after isolation of mitochondria; assay type: cell-based, human; settings: 5 μM, 24 hr; for compartment of main accumulation: membranes, cytosol, mitochondria fractions
Procedure, shortened: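 HeLa 705 cells grown in flasks for 24 hr, treated 24 hr with fluorescein-labelled peptide, then scraped at about 90% confluence. Reagent-based kit with differential centrifugation (700 × g 10 min, then 12,000 × g 15 min, 4°C) gave membrane, cytosol and mitochondrial fractions. Fluorescein read at […] and normalised to untreated cells. Mean ± SD of three experiments; one-way ANOVA.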

[8] = test system: cells; settings: 1-hr treatment with 1 mM of GSH; cited from earlier work
[9] = read-out: EC50 of the hydroxyl radical scavenging reaction; cited from earlier work
[10] = test system: different cell lines; settings: high concentration (100 μM); cited from earlier work

For “[dR][Dmt][Orn]FY(Me)ECG-NH2 (N-terminus assumed; SMILES COc1ccc(C[C@H](NC(=O)[C@H](Cc2ccccc2)NC(=O)[C@H](CCCN)NC(=O)[C@H](Cc2c(C)cc(O)cc2C)NC(=O)[C@H](N)CCCNC(=N)N)C(=O)N[C@@H](CCC(=O)O)C(=O)N[C@@H](CS)C(=O)NCC(N)=O)cc1) [mtgCPP]”, the “improvement of superoxide anion scavenging ability compared with UPF25” value [1] was 3 fold, the “improvement of superoxide anion scavenging ability compared with mtCPP1” value [1] was 2 fold and the “mitochondrial membrane potential (Δψm) with H2O2 (oxidative stress)” value [2] was “close to the healthy situation”. For the same compound, the “mitochondrial localization (merge with TMRE)” value [3] was “partially targets the mitochondria” and the “aggregation (from DLS size)” value [4] was “forming aggregates”.

For `C[S+](C)[O-]` [DMSO], the cell viability [5] was “approximately 20%”.

In the case of FAM-Tyr(Me)-Glu-Cys-Gly-NH2 [FAM-UPF25], the “effect of the carboxyfluorescein moiety on solubility” value (from here on “effect … on solubility”) [6] is reported as “slightly decreased” and the “compartment of main accumulation” value [7] is reported as “mainly accumulates in membranes”.

For “FAM-D-Arg-Dmt-Orn-Phe-Tyr(Me)-Glu-Cys-Gly-NH2 [FAM-mtgCPP]”, the “effect … on solubility” value [6] was “did not decrease the solubility”, the “presence in membranes fraction” value ([7]; carboxyfluorescein F.I.) was “same extent as FAM-mtCPP1” and the “compartment of main accumulation” value [7] was “mainly accumulated in the mitochondria”.

In the case of glutathione [GSH], the “uptake of GSH in cells” value [8] is given as “≈ 1.5 μM”.

In the case of “Y(Me)ECG-NH2 (N-terminus assumed; SMILES COc1ccc(C[C@H](N)C(=O)N[C@@H](CCC(=O)O)C(=O)N[C@@H](CS)C(=O)NCC(N)=O)cc1) [UPF25]”, the “mitochondrial membrane potential (Δψm) without H2O2” value [2] is given as “decreased”, the “mitochondrial membrane potential (Δψm) with H2O2 (oxidative stress)” value [2] is given as “partially rescue” and the EC50 [9] is given as ~30 nM. The “effect on viability of different cell lines” value [10] was “did not affect the viability”.

In the case of FAM-D-Arg-Dmt-Orn-Phe-NH2 [FAM-mtCPP1], the “effect … on solubility” value [6] is reported as “did not decrease the solubility” and the “increase in cytosol fraction between FAM-UPF25 and FAM-mtCPP1” value ([7]; carboxyfluorescein F.I., direction not given) is reported as 2 fold.
